Data published in ChEMBL document CHEMBL1140307, “Design and synthesis of alpha-aryloxyphenylacetic acid derivatives: a novel class of PPARalpha/gamma dual agonists with potent antihyperglycemic and lipid modulating activity” (J Med Chem, 2005).
Values joined by “and” are separate entries in the source; they are usually repeats but may differ in a detail not shown here. Equal values may be shown once.

What was measured:
[1] = Half life when administered intravenously at a dose of 0.5 mg/kg to rats; format: ADME, organism-based; parameters: dose 0.5 mg/kg, route intravenous; details: rat, in vivo, iv
Method in brief: (§1)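 Male Sprague-Dawley rats (n = 3) and male adult Beagle dogs (n = 4) were fasted overnight. They received either a 2 mg/kg oral gavage dose or a 0.5 mg/kg IV bolus. Blood was drawn into heparin tubes from a femoral arterial cannula (rat) or the jugular vein (dog) at set time points. Plasma was acidified with 0.5 M formate pH 3.0, stored at -70 °C and quantified by LC-MS/MS.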

Cricetinae gen. sp. [2] = assay: Percentage change in the serum cholesterol upon administration of compound (10 mpk) in hamster; format: functional
Method in brief: (§2)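 Male Golden Syrian hamsters were fed normal rodent chow and dosed orally once daily with compound. Serum total cholesterol and triglyceride were measured and expressed as percent change versus vehicle controls.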

Mesocricetus auratus = species on record: Mesocricetus auratus; assay: Effect (3 mpk) on serum triglyceride in hamster
[3] = molecular target: T1, Peroxisome proliferator-activated receptor alpha (Homo sapiens, UniProt Q07869); assay: Agonist response against human PPAR alpha in transactivation assay
T1 sequence (Q07869 whole entry): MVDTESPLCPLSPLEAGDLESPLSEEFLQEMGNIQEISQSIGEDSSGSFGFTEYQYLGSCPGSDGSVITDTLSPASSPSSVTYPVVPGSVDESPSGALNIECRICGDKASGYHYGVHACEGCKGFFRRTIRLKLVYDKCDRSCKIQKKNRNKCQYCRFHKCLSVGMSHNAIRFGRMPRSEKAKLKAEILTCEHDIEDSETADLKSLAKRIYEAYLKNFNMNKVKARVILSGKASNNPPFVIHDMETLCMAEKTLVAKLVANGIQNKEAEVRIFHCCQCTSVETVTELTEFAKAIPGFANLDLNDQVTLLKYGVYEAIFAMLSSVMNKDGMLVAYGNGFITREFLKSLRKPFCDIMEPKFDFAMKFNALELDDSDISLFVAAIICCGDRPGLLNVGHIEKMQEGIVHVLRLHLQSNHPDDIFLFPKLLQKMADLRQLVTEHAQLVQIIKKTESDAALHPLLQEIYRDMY

Cricetinae gen. sp. [4] = assay: Effect (3 mpk) on serum cholesterol in hamster; format: functional
Method in brief: (§3)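 Male Golden Syrian hamsters on normal rodent chow, dosed orally with test compound (9 days per table legend). Serum total cholesterol and triglyceride were measured in mg/dL. Values are group means, expressed as % change versus the vehicle-treated control group.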

[5] = molecular target: T2, Peroxisome proliferator-activated receptor gamma (Homo sapiens, UniProt P37231); assay: In vitro binding affinity for human PPAR gamma
T2 sequence (P37231 whole entry): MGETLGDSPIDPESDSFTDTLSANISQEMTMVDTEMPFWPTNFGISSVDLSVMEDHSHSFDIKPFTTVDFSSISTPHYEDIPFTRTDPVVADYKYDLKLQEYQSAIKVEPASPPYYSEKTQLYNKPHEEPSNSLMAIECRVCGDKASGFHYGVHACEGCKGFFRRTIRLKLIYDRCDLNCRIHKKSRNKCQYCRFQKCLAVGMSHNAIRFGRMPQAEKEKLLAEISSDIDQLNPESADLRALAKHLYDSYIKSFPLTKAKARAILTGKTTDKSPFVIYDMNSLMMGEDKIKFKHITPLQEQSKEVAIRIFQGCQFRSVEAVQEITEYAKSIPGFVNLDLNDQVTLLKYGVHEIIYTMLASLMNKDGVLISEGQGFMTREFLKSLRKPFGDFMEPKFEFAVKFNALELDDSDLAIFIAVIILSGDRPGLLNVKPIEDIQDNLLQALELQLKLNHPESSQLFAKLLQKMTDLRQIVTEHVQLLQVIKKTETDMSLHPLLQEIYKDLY

Cricetinae gen. sp. [6] = assay: Effect (10 mpk) on serum cholesterol in hamster; format: functional; method in brief: as §3
Cricetinae gen. sp. [7] = assay: Percentage change in the serum cholesterol upon administration of compound (3 mpk) in hamster; format: functional; method in brief: as §2
[8] = Oral bioavailability in dog; format: ADME, organism-based, Canis lupus familiaris; details: in vivo; method in brief: as §1
Cricetinae gen. sp. [9] = assay: Percentage change in the serum triglyceride upon administration of compound (3 mpk) in hamster; format: functional; method in brief: as §2
[10] = Area under concentration time curve of compound when administered perorally at a dose of 2 mg/kg to rats; format: ADME, organism-based; parameters: dose 2 mg/kg, route oral; details: rat, in vivo, po; method in brief: as §1
[11] = Oral bioavailability in rat; format: ADME, organism-based; details: in vivo; method in brief: as §1
[12] = molecular target: T2, Peroxisome proliferator-activated receptor gamma; assay: Agonist response against human PPAR gamma in transactivation assay; format: functional
[13] = Half life when administered intravenously at a dose of 0.5 mg/kg to dogs; format: ADME, organism-based, Canis lupus familiaris; parameters: dose 0.5 mg/kg, route intravenous; details: dog, in vivo, iv; method in brief: as §1
[14] = molecular target: T1, Peroxisome proliferator-activated receptor alpha; assay: In vitro binding affinity for human PPAR alpha
[15] = Area under concentration time curve of compound when administered perorally at a dose of 2 mg/kg to dogs; format: ADME, organism-based, Canis lupus familiaris; parameters: dose 2 mg/kg, route oral; details: dog, in vivo, po; method in brief: as §1

SMILES: CCCc1cc(C(=O)CC)cc(CCC)c1O[C@H](C(=O)O)c1ccc(C(C)C)cc1
- half-life [1]: 6.1 h
- Change (Cricetinae gen. sp. [2]): -33% and -29% and -17.5%
- Triglyceride level (Mesocricetus auratus): 259 mg/dL
- EC50 [3]: 0.056 µM
- Cholesterol level (Cricetinae gen. sp. [4]): 88 mg/dL
- IC50 [5]: 0.075 µM
- Cholesterol level (Cricetinae gen. sp. [6]): 86 mg/dL
- Triglyceride level (Cricetinae gen. sp. [6]): 236 mg/dL
- Change (Cricetinae gen. sp. [7]): -32%
- bioavailability [8]: 85%
- Change (Cricetinae gen. sp. [9]): -22%
- AUC [10]: 154 µM·h
- bioavailability [11]: 65%
- EC50 [12]: 0.15 µM
- half-life [13]: 2.5 h
- IC50 [14]: 0.023 µM
- AUC [15]: 70.5 µM·h
